High-throughput results (PubChem BioAssay)
SUMO1 PPI mod: alters human SUMO1 binding to SIM partners; P63165; SUMO1 binding to a labelled peptide, TR-FRET, 1 h; inhibition, % at 20 µM; actives 0.33% (n = 360,000); in the data active means inhibition above about 37%
STEP block: STEP (human) phosphatase inhibition; recombinant STEP, OMFP fluorogenic substrate, fluorescence; actives 0.25% (n = 360,000); inhibition, % at 20 µM; AID 588621;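 active means inhibition at 20 µM, scaled per plate between control wells, above about 37%, limit read from the data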;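 further: 0% = DMSO with enzyme and substrate and 100% = substrate only without enzyme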
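Measure: Control-normalized % inhibition with plate pattern correction | Test system: STEP phosphatase, cell-free reaction | Medium: pH 6.0 Bis-Tris with DTT and Tween 20 | Technique: Fluorescence, 480/540 nm | Times: Reaction 20 min, ambient temperature | Doses: Single compound dose of 20 µM, 1% DMSO final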
DNMT1 block: DNMT1 (human) enzyme inhibition; DNMT1 molecular beacon, Hinp1I cleavage, fluorescence; P26358; AID 588458; actives 0.83% (n = 360,000); inhibition (reported as % activation of signal), % at 10 µM; in the data active means inhibition above about 50%
Scp-1 inhibitor: inhibitors of human Scp-1 phosphatase. actives 0.88% (n = 340,000). AID 493091. inhibition, % at 20 µM. Recombinant Scp1, phosphopeptide, malachite green phosphate absorbance. Q9GZU7;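 active means inhibition above about 50% at 20 µM, limit read from the data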;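 further: plate controls were DMSO wells with enzyme for no effect and wells lacking enzyme for full effect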
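Times: enzyme reaction 45 min at room temperature, colour 5 min, stabilisation 30 min. Material: SCP-1 catalytic fragment, aa 76-261. Medium: Acidic Tris acetate buffer with magnesium and detergent. Signal: colorimetric free-phosphate detection, absorbance 630 nm. Read-out basis: % inhibition of SCP-1 phosphate liberation. Reagent: Phosphorylated 17-residue peptide substrate.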
LMPTP inh: blocks human LMPTP phosphatase | actives 0.22% (n = 360,000) | P24666 | recombinant LMPTP-A, OMFP fluorogenic substrate, fluorescence intensity | inhibition, % at 20 µM;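 active means compounds that cut the enzyme signal by at least half of the control window in the single-dose screen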;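 further: plate controls were DMSO wells with enzyme plus substrate for no effect and substrate without enzyme for full effect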
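material = LMPTP-A | quantity = 0.625 nM enzyme | reagent = OMFP substrate, 400 µM final | buffer or medium = Bis-Tris pH 6.0, DTT, detergent | detection = endpoint fluorescence intensity from OMFP dephosphorylation | dosing = single 20 µM dose | read-out basis = % inhibition relative to no-enzyme and uninhibited control wells | control set = no-enzyme and uninhibited controls | timing = 50 min at room temperature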
Beacon interf DR: counter-screen for DNMT1 inhibitors: spectral interference, dose response | shares compounds with DNMT1 block | molecular beacon fluorescence | IC50, µM | 200 tested, under 10 active | AID 602382; call rule not given here
DNMT1 confirm: confirmation of human DNMT1 inhibitors. actives 8% (n = 2,300). inhibition, % at 10 µM. AID 602385. shares compounds with DNMT1 block. DNMT1 molecular beacon HinP1I cleavage, fluorescence;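 active means average inhibition of at least 30% in the single-concentration confirmation test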
Beacon interf: shows spectral interference in the DNMT1 beacon assay; actives 1% (n = 2,300); shares compounds with DNMT1 block; AID 602387; activation (fluorescence interference), % at 10 µM; DNMT1 molecular beacon spectral interference counterscreen, fluorescence 485/520;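 active means activation of at least 30% at 10 µM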;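 further: DNMT1 catalytic domain with a HinP1I cleavage step and a FAM/dabcyl DNA beacon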
Numbers without * were called inactive; x = no result shown. Most compounds without a hit are left out; they make up all but 1.7% or so of the library.

SMILES	SUMO1 PPI mod	STEP block	DNMT1 block	Scp-1 inhibitor	LMPTP inh	DNMT1 confirm	Beacon interf	others
O=C1CN(C(=O)NCC(=O)N[C@H](Cc2ccccc2)C(=O)O)c2ccccc2N1	2	-1	74*	-7	-1	1	6
COc1cccc(N(C(=O)c2sc(C)nc2C)C(C(=O)NCC2CCCO2)c2ccccc2)c1 (stereo unspecified)	-2	-4	2	-4	0	x	x
CC(C)(C)OC(=O)NCc1ccc(NC(=O)c2nc[nH]c2C(=O)NCCNC(=O)c2[nH]cnc2C(=O)Nc2ccc(CNC(=O)OC(C)(C)C)cc2)cc1	0	-4	64*	4	-4	1	-5
O=C(O)CCCN1C(=O)/C(=C/c2ccncc2)SC1=S	-27	1	1	6	-1	x	x
O=C(c1cc(COc2c(F)cccc2F)on1)N1CC[C@@H]2CCCC[C@H]2C1	1	0	9	x	2	x	x
COCCOC(=O)c1[nH]c2c(c1C)C(=O)CC(c1ccco1)C2 (stereo unspecified)	22	0	74*	83*	37	4	-2
CC1(C)CCCN(C(=O)c2coc(=O)c(Br)c2)C1	3	97*	87*	96*	54*	103*	-4	Beacon interf DR=>99
CCCCn1c(N)c(N(CC(C)C)C(=O)c2cc(-c3ccco3)nc3ccccc23)c(=O)[nH]c1=O	4	0	21	28	7	x	x
COc1ccc(-c2nc(CN3CCC(C(=O)N4CCOCC4)CC3)c(C)o2)cc1OC	1	1	-2	-7	-2	x	x
CC(=O)N(CN1C(=O)c2ccccc2C1=O)c1ccc2c(c1)oc1ccccc12	-11	-1	79*	-4	0	2	2
CCOc1ccc(-c2nn(-c3ccccc3)cc2/C=C2\SC(=S)N(Cc3ccco3)C2=O)cc1	1	5	14	1	0	x	x
COc1cccc(NC(=O)N2CCCC2C(=O)NCc2ccc(Cl)cc2)c1 (stereo unspecified)	-3	1	3	-1	0	x	x
C=C1CCC2[C@](C)(CO)[C@H](O)CC[C@@]2(C)[C@@H]1C/C=C1\C(=O)OC[C@H]1O (stereo partly specified)	5	-2	5	-1	0	x	x
O=C(c1cc(-c2ccco2)nc2ccccc12)N1CCN(Cc2ccccc2)CC1	-2	3	-3	-6	1	x	x
COc1ccccc1Nc1cc2cc(Br)ccc2c(=O)[nH]1	23	17	69*	11	9	0	3
CCOC(=O)c1ccc(N/N=C/c2cc(Br)cc([N+](=O)[O-])c2O)cc1	-3	3	70*	-5	2	7	2
COc1ccc(-c2c(C#Cc3ccc(N(C)C)cc3)c3ccccc3n2C)cc1	-20	2	57*	1	1	3	-2
Cc1ccc(S(=O)(=O)NCCN2CCNC2=O)cc1	-4	-2	1	-8	0	x	x
CCOc1ccc(S(=O)(=O)N(CC(=O)N/N=C/c2ccc(-c3ccc([N+](=O)[O-])cc3)o2)c2ccccc2)cc1	1	6	100*	49	19	11	-5
Cc1ccc[n+](C2C(c3ccc([N+](=O)[O-])cc3)C(C#N)=C([S-])NC2(O)C2CC2)c1 (stereo unspecified)	-10	2	4	6	17	x	x
C=CCn1c(SCC(=O)N2CCCC2)nc2scc(-c3cccs3)c2c1=O	-4	1	9	-1	2	x	x
C/C(=N\NC(=O)CNC(=O)c1cccs1)c1ccc(Cl)c(Cl)c1	-14	2	-1	-5	1	x	x
COc1ccc(NC(=O)c2cc(-c3ccco3)nc3ccccc23)cc1S(=O)(=O)N1CCOCC1	0	3	64*	85*	21	21	0
COc1ccc([C@H]2N[C@]3(CCCN(Cc4cccn4C)C3=O)[C@H]3C(=O)N(Cc4ccccc4)C(=O)[C@@H]23)cc1	2	-2	2	x	1	x	x
O=C1C(=Cc2ccco2)C(=O)c2ccccc21	6	2	-2	-4	1	x	x
SMILES	SUMO1 PPI mod	STEP block	DNMT1 block	Scp-1 inhibitor	LMPTP inh	DNMT1 confirm	Beacon interf	others
O=C(COc1coc(CN2CCN(c3ccc(F)cc3)CC2)cc1=O)Nc1ccccc1	4	-1	-3	1	1	x	x
COc1ccc([C@H]2[C@H](C(=O)C(C)(C)C)N3N=Cc4ccccc4C3[C@]23N=C(c2ccccc2)OC3=O)cc1OC (stereo partly specified)	-5	1	55*	-5	1	3	2
N#Cc1c(SCC(=O)Nc2nc3ccc(Br)cc3s2)sc2c(O)cc(=O)[nH]c12	31	22	80*	54*	53*	27	-4	Beacon interf DR=>99
c1ccc2sc(-c3ccncc3)nc2c1	-12	0	-2	-10	-2	x	x
Nc1cc(=O)nc(SCC(=O)N2CCN(c3ccccc3)CC2)n1-c1ccc(F)cc1	4	1	2	-5	1	x	x
O=C(/C=C/c1ccc(Br)cc1)c1ccc(NC(=O)c2ccco2)cc1	2	6	88*	22	39	1	-5
CNS(=O)(=O)c1ccc(NC(=O)c2cnn3c(C(F)F)cc(-c4ccccc4)nc23)cc1	-5	1	53*	-1	1	1	-5
O=C(Nc1ccc(N2CCCC2)cc1)c1ccccc1F	-1	2	72*	-4	43	4	10
Cc1cc2cc(CNC(=S)NC3CCCCC3)ccc2n1C	-7	3	63*	4	5	6	6
CC(=O)c1c(C)[nH]c(C(=O)COC(=O)c2ccc3c(=O)n4c(nc3c2)CCC4)c1C	28	2	-8	-1	0	x	x
O=C(Nc1ccc(NC(=O)c2sc3ccccc3c2Cl)cc1Cl)c1ccco1	-1	5	75*	-2	-2	0	-2
O=[N+]([O-])c1ccc(N/N=C/c2ccc(O)c(O)c2O)c(S(=O)(=O)N2CCOCC2)c1	22	6	62*	3	67*	-2	-1
CCN(CC)S(=O)(=O)c1cc(C(=O)OC(C)C(=O)NCc2ccco2)ccc1C (stereo unspecified)	3	0	3	-6	-1	x	x
Cc1cc2cc(CNC(=S)NCc3ccccc3)ccc2n1C	-4	5	77*	3	19	2	2
Cc1ccc(CNc2ccc3nnc(-c4ccccc4)n3n2)cc1	17	0	74*	0	4	4	0
